Results taken from ChEMBL document CHEMBL1153029, “In vitro and in vivo studies of 6,8-(diaryl)imidazo[1,2-a]pyrazin-3(7H)-ones as new antioxidants” (Bioorg Med Chem, 2009).

Assays:
Hamster = test: Antioxidant activity against microvascular damage in hamster model of cheek pouch submitted to ischemia/reperfusion assessed as inhibition of leaky sites at 3 mg/kg treated by gavage route 30 mins before anesthesia measured after 30 mins of reperfusion by FITC-dextran based microscopy; format: functional; conditions: Cricetinae, po
Method in brief: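 Hamsters anesthetized, kept on a-chloralose (100 mg/kg) via the femoral vein, femoral artery cannulated for blood pressure, body temperature 37.5 °C. Compound at 3 mg/kg or solvent given by gavage in 0.2 ml, 3 animals per group. FITC-dextran (150,000 Da) given i.v. at 25 mg/100 g. Cuff ischemia of everted pouch. Leaky sites counted; % inhibition = [1 − mean treated/mean control] × 100.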

[1] = Antioxidant activity assessed as chemical oxidative degradation into N-(5-(4-hydroxyphenyl)pyrazin-2-yl)benzamide at 80 uM by HPLC in presence of linoleic acid and azo-bis-isobutyronitrile; format: functional
[2] = Antioxidant activity assessed as chemical oxidative degradation into benzoic acid at 80 uM by HPLC in presence of linoleic acid; format: functional
[3] = Antioxidant activity assessed as chemical oxidative degradation into benzoic acid at 80 uM by HPLC in presence of linoleic acid and azo-bis-isobutyronitrile; format: functional
[4] = Antioxidant activity assessed as chemical oxidative degradation into N-(5-(4-hydroxyphenyl)pyrazin-2-yl)benzamide at 80 uM after 18 hrs by HPLC; format: functional
Method in brief: (§1)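 Imidazopyrazinone mixed 1:1 with standard (8 × 10^-5 M) in 96:4 ACN–EtOH. Kept in the dark at 37 °C and sampled by HPLC hourly for 18 h.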

[5] = Antioxidant activity assessed as chemical oxidative degradation into 4-(5-aminopyrazin-2-yl)phenol at 80 uM after 18 hrs by HPLC in presence of azo-bis-isobutyronitrile; format: functional
[6] = Antioxidant activity assessed as chemical oxidative degradation into N-(5-(4-hydroxyphenyl)pyrazin-2-yl)benzamide at 80 uM after 18 hrs by HPLC in presence of azo-bis-isobutyronitrile; format: functional
[7] = Antioxidant activity assessed as time required for chemical oxidative degradation of compound at 80 uM by HPLC in presence of linoleic acid; format: functional
[8] = Antioxidant activity assessed as chemical oxidative degradation into 4-(5-aminopyrazin-2-yl)phenol at 80 uM by HPLC in presence of linoleic acid; format: functional
[9] = Antioxidant activity assessed as chemical oxidative degradation into N-(5-(4-hydroxyphenyl)pyrazin-2-yl)benzamide at 80 uM by HPLC in presence of linoleic acid; format: functional
[10] = Antioxidant activity assessed as chemical oxidative degradation into 4-(5-aminopyrazin-2-yl)phenol at 80 uM by HPLC in presence of linoleic acid and azo-bis-isobutyronitrile; format: functional
[11] = Antioxidant activity assessed as chemical oxidative degradation into 4-(5-aminopyrazin-2-yl)phenol at 80 uM after 18 hrs by HPLC; format: functional; method in brief: as §1
[12] = Antioxidant activity assessed as time required for chemical oxidative degradation of compound at 80 uM by HPLC in presence of azo-bis-isobutyronitrile; format: functional
[13] = Chemical stability after 19 hrs; format: physicochemical
Method in brief: (§2)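 Aerobic oxidation of imidazopyrazinone (10^-3 M) with internal standard (5 × 10^-4 M) in 90:10:0.1 CH2Cl2/isopropanol/DEA. Sealed vial under white light at 23 °C for 19 h. Products quantified by HPLC against calibration curves, detection at 280 nm.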

[14] = Antioxidant activity assessed as chemical oxidative degradation into N-(5-(4-hydroxyphenyl)-3-phenylpyrazin-2-yl)acetamide at 1000 uM after 19 hrs by HPLC; format: functional; method in brief: as §2
[15] = Antioxidant activity assessed as chemical oxidative degradation into N-(5-(4-hydroxyphenyl)-3-(4-(trifluoromethyl)phenyl)pyrazin-2-yl)acetamide at 1000 uM after 19 hrs by HPLC; format: functional; method in brief: as §2
[16] = Antioxidant activity assessed as chemical oxidative degradation into 4-(5-amino-6-(4-(trifluoromethyl)phenyl)pyrazin-2-yl)phenol at 1000 uM after 19 hrs by HPLC; format: functional; method in brief: as §2
[17] = Antioxidant activity assessed as chemical oxidative degradation into N-(3-(4-acetylphenyl)-5-(4-hydroxyphenyl)pyrazin-2-yl)acetamide at 1000 uM after 19 hrs by HPLC; format: functional; method in brief: as §2
[18] = Stability at pH 7.4 at 80 uM during 1 day by HPLC in presence of linoleic acid and azo-bis-isobutyronitrile; format: physicochemical; conditions: buffer, pH 7.4, 24 h
[19] = Antioxidant activity assessed as chemical oxidative degradation into N-(3,5-bis(4-hydroxyphenyl)pyrazin-2-yl)acetamide at 1000 uM after 19 hrs by HPLC; format: functional; method in brief: as §2
[20] = Antioxidant activity assessed as chemical oxidative degradation into N-(3-(4-(dimethylamino)phenyl)-5-(4-hydroxyphenyl)pyrazin-2-yl)acetamide at 1000 uM after 19 hrs by HPLC; format: functional; method in brief: as §2
[21] = Antioxidant activity assessed as chemical oxidative degradation into 1-(4-(3-amino-6-(4-hydroxyphenyl)pyrazin-2-yl)phenyl)ethanone at 1000 uM after 19 hrs by HPLC; format: functional; method in brief: as §2
[22] = Antioxidant activity assessed as chemical oxidative degradation into 4,4'-(3-aminopyrazine-2,6-diyl)diphenol at 1000 uM after 19 hrs by HPLC; format: functional; method in brief: as §2
[23] = Antioxidant activity assessed as chemical oxidative degradation into 4-(5-amino-6-phenylpyrazin-2-yl)phenol at 1000 uM after 19 hrs by HPLC; format: functional; method in brief: as §2
[24] = Antioxidant activity assessed as chemical oxidative degradation into 4-(5-amino-6-(4-fluorophenyl)pyrazin-2-yl)phenol at 1000 uM after 19 hrs by HPLC; format: functional; method in brief: as §2
[25] = Antioxidant activity assessed as chemical oxidative degradation into N-(5-(4-hydroxyphenyl)-3-(4-methoxyphenyl)pyrazin-2-yl)acetamide at 1000 uM after 19 hrs by HPLC; format: functional; method in brief: as §2
[26] = Antioxidant activity assessed as chemical oxidative degradation into 4-(5-amino-6-(4-methoxyphenyl)pyrazin-2-yl)phenol at 1000 uM after 19 hrs by HPLC; format: functional; method in brief: as §2
[27] = Antioxidant activity assessed as chemical oxidative degradation into 4-(5-amino-6-(4-(dimethylamino)phenyl)pyrazin-2-yl)phenol at 1000 uM after 19 hrs by HPLC; format: functional; method in brief: as §2
[28] = Antioxidant activity assessed as chemical oxidative degradation into N-(3-(4-fluorophenyl)-5-(4-hydroxyphenyl)pyrazin-2-yl)acetamide at 1000 uM after 19 hrs by HPLC; format: functional; method in brief: as §2

Work on COc1ccc(-c2[nH]c(-c3ccc(O)cc3)cn3c(=O)c(C)nc2-3)cc1 yielded an inhibition in vivo at 3 mg/kg (Hamster) of 44%.
Compound Oc1ccc(-c2cn3c(O)c(-c4ccccc4)nc3cn2)cc1 has an Activity [1] of 57%, an Activity [2] of 27% and an Activity [3] of 33%. The Activity [4] was under 5%, the Activity [5] was 44% and the Activity [6] was 26%. It also gave an Activity [7] of under 6 h, an Activity [8] of 30% and an Activity [9] of 66%. The Activity [10] was 40%, the Activity [11] was 9% and the Activity [12] was 5 h.
Cc1nc2c(-c3ccc(F)cc3)[nH]c(-c3ccc(O)cc3)cn-2c1=O showed an inhibition in vivo at 3 mg/kg (Hamster) of 34%.
With CC(=O)Nc1ncc(-c2ccc(O)cc2)nc1-c1ccccc1 the Stability [13] was “Stable” and the Activity [14] was 15%.
CC(=O)Nc1ncc(-c2ccc(O)cc2)nc1-c1ccc(C(F)(F)F)cc1 showed an Activity [15] of 16%.
Nc1ncc(-c2ccc(O)cc2)nc1-c1ccc(C(F)(F)F)cc1 showed an inhibition in vivo at 3 mg/kg (Hamster) of 14% and an Activity [16] of 78%.
CC(=O)Nc1ncc(-c2ccc(O)cc2)nc1-c1ccc(C(C)=O)cc1 gave an Activity [17] of 22%.
For O=C(O)c1ccccc1 [BENZOIC ACID], the Stability [18] was “Stable”.
COc1cc(C(C)=O)ccc1O [APOCYNIN] showed an inhibition in vivo at 3 mg/kg (Hamster) of 40%.
CC(=O)Nc1ncc(-c2ccc(O)cc2)nc1-c1ccc(O)cc1 showed an Activity [19] of 16%.
Compound Cc1nc2c(-c3ccc(N(C)C)cc3)[nH]c(-c3ccc(O)cc3)cn-2c1=O has an inhibition in vivo at 3 mg/kg (Hamster) of 21%.
Cc1nc2c(-c3ccc(O)cc3)[nH]c(-c3ccc(O)cc3)cn-2c1=O gave an inhibition in vivo at 3 mg/kg (Hamster) of 40%.
With CC(=O)Nc1ncc(-c2ccc(O)cc2)nc1-c1ccc(N(C)C)cc1 the Activity [20] was 18%.
CC(=O)c1ccc(-c2nc(-c3ccc(O)cc3)cnc2N)cc1 showed an Activity [21] of 67%.
In the case of Nc1ncc(-c2ccc(O)cc2)nc1-c1ccc(O)cc1, the inhibition in vivo at 3 mg/kg (Hamster) is reported as 29% and the Activity [22] is reported as 77%.
Compound Nc1ncc(-c2ccc(O)cc2)nc1-c1ccccc1 has an Activity [23] of 66% and an inhibition in vivo at 3 mg/kg (Hamster) of 18%.
Nc1ncc(-c2ccc(O)cc2)nc1-c1ccc(F)cc1 showed an inhibition in vivo at 3 mg/kg (Hamster) of 42% and an Activity [24] of 76%.
In the case of COc1ccc(-c2nc(-c3ccc(O)cc3)cnc2NC(C)=O)cc1, the Activity [25] is reported as 21%.
COc1ccc(-c2nc(-c3ccc(O)cc3)cnc2N)cc1 gave an inhibition in vivo at 3 mg/kg (Hamster) of 10% and an Activity [26] of 71%.
In the case of CN(C)c1ccc(-c2nc(-c3ccc(O)cc3)cnc2N)cc1, the inhibition in vivo at 3 mg/kg (Hamster) is reported as 50% and the Activity [27] is reported as 68%.
Compound Cc1nc2c(-c3ccc(C(F)(F)F)cc3)[nH]c(-c3ccc(O)cc3)cn-2c1=O has an inhibition in vivo at 3 mg/kg (Hamster) of 17%.
Compound CC(=O)Nc1ncc(-c2ccc(O)cc2)nc1-c1ccc(F)cc1 has an Activity [28] of 17%.
In the case of O=C(Nc1cnc(-c2ccc(O)cc2)cn1)c1ccccc1, the Stability [18] is reported as “Stable”.
Cc1nc2c(-c3ccccc3)[nH]c(-c3ccc(O)cc3)cn-2c1=O gave an inhibition in vivo at 3 mg/kg (Hamster) of 12%.
